Results as given in ChEMBL document CHEMBL2163246 (J Nat Prod, 2012).
pIC50: −log10 of the molar value. Values after ≈ are worked out from the molar mass of the structure shown. Where a SMILES comes first, the peptide text is derived from it.

Legend:
MDA-MB-231 = assay: Cytotoxicity against human MDA-MB-231 cells after 72 hrs by MTS assay; format: functional, cell-based; details: MDA-MB-231, 72 h
Summary of the method: (§1)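 Cells plated at 4 × 10³ cells/well, left overnight, then exposed to increasing concentrations (0.064–40 μM) diluted from DMSO solution into culture medium. After 72 h, MTS/PMS reagent added; absorbance read at 490 nm. Viability = (OD_treat − OD_blank)/(OD_control − OD_blank) × 100%, mean of triplicate wells; DMSO + medium untreated cells as control.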

KB [1] = assay: Cytotoxicity against human KB cells after 72 hrs by MTS assay; format: functional, cell-based; summary of the method: as §1
[2] = Cytotoxicity against mouse DLA cells; format: functional
MOLT-4 = assay: Cytotoxicity against human MOLT4 cells after 72 hrs by MTS assay; format: functional, cell-based; details: MOLT-4, 72 h; summary of the method: as §1
Candida albicans = assay: Antimicrobial activity against Candida albicans; format: functional
[3] = Cytotoxicity against mouse EAC cells; format: functional; details: Ehrlich
Jurkat = assay: Cytotoxicity against human Jurkat T cells after 72 hrs by MTS assay; format: functional, cell-based; summary of the method: as §1
KB [4] = assay: Cytotoxicity against human KB cells; format: functional, cell-based
Pseudomonas aeruginosa = assay: Antimicrobial activity against Pseudomonas aeruginosa; format: functional
Escherichia coli = assay: Antimicrobial activity against Escherichia coli; format: functional

| Compound | pIC50 (MDA-MB-231) | pIC50 (KB [1]) | further results |
| --- | --- | --- | --- |
| C[C@@H]1NC(=O)CNC(=O)[C@H](Cc2ccccc2)NC(=O)[C@H](Cc2ccc(O)cc2)NC(=O)[C@@H]2CCCN2C(=O)CNC1=O (HELM PEPTIDE1{A.G.P.Y.F.G}$PEPTIDE1,PEPTIDE1,1:R1-6:R2$$$V2.0) | < 5.00 | < 5.00 |  |
| CC(C)C[C@@H]1NC(=O)CNC(=O)[C@H](Cc2ccccc2)NC(=O)[C@H](C)NC(=O)[C@@H]2CCCN2C(=O)CNC1=O (HELM PEPTIDE1{A.F.G.L.G.P}$PEPTIDE1,PEPTIDE1,1:R1-6:R2$$$V2.0) | < 5.00 | < 5.00 |  |
| CC(C)C[C@@H]1NC(=O)CNC(=O)[C@H](Cc2ccccc2)NC(=O)[C@H](Cc2ccc(O)cc2)NC(=O)[C@@H]2CCCN2C(=O)[C@H](C)NC1=O (HELM PEPTIDE1{A.P.Y.F.G.L}$PEPTIDE1,PEPTIDE1,1:R1-6:R2$$$V2.0) | 4.99 | 5.20 |  |
| CC(C)C[C@@H]1NC(=O)CNC(=O)[C@H](Cc2ccccc2)NC(=O)[C@H](Cc2ccc(O)cc2)NC(=O)CNC(=O)CNC1=O (HELM PEPTIDE1{F.G.L.G.G.Y}$PEPTIDE1,PEPTIDE1,1:R1-6:R2$$$V2.0) | < 5.00 | < 5.00 |  |
| CC(C)C[C@@H]1NC(=O)[C@H](C)NC(=O)[C@H](Cc2ccccc2)NC(=O)[C@H](Cc2ccc(O)cc2)NC(=O)[C@@H]2CCCN2C(=O)CNC1=O (HELM PEPTIDE1{A.L.G.P.Y.F}$PEPTIDE1,PEPTIDE1,1:R1-6:R2$$$V2.0) | 5.11 | 5.11 |  |
| CC(C)C[C@@H]1NC(=O)CNC(=O)[C@H](C)NC(=O)[C@H](Cc2ccc(O)cc2)NC(=O)[C@@H]2CCCN2C(=O)CNC1=O (HELM PEPTIDE1{A.G.L.G.P.Y}$PEPTIDE1,PEPTIDE1,1:R1-6:R2$$$V2.0) | < 5.00 | < 5.00 |  |
| COc1cccc2c1C(=O)c1c(O)c3c(c(O)c1C2=O)C[C@@](O)(C(=O)CO)C[C@@H]3O[C@H]1C[C@H](N)[C@H](O)[C@H](C)O1 [DOXORUBICIN] | 7.40 |  |  |
| CC(C)C[C@@H]1NC(=O)CNC(=O)[C@H](Cc2ccccc2)NC(=O)[C@H](Cc2ccc(O)cc2)NC(=O)[C@@H]2CCCN2C(=O)CNC1=O [Cherimolacyclopeptide E] (HELM PEPTIDE1{F.G.L.G.P.Y}$PEPTIDE1,PEPTIDE1,1:R1-6:R2$$$V2.0) | < 5.00 | < 5.00 | CC50 [2]: 2.76 µM; pIC50 (MOLT-4): < 5.00; MIC (Candida albicans): 6 µg/mL (≈ 9.45 µM); CC50 [3]: 4.96 µM; pIC50 (Jurkat): < 5.00; pIC50 (KB [4]): < 5.00; MIC (Pseudomonas aeruginosa): 6 µg/mL (≈ 9.45 µM); MIC (Escherichia coli): 6 µg/mL (≈ 9.45 µM) |
| CC(C)C[C@@H]1NC(=O)CNC(=O)[C@H](Cc2ccccc2)NC(=O)[C@H](Cc2ccc(O)cc2)NC(=O)[C@H](C)NC(=O)CNC1=O (HELM PEPTIDE1{A.Y.F.G.L.G}$PEPTIDE1,PEPTIDE1,1:R1-6:R2$$$V2.0) | < 5.00 | < 5.00 |  |
